# In PMC3858840 (Journal of molecular biology, 2013):
# How the values were obtained:
# [1] = system: CaM (calmodulin); assay: Direct interaction between moesin-FERM and CaM; format: binding; settings: up to 10 µM moesin-FERM; 0.3 mM CaCl2; ex 340 nm
# [2] = system: TMR-CLS/POPC/POPS liposome; format: binding, human; settings: added alone, before moesin-FERM; 15% POPS/85% POPC; 0.3 mM CaCl2; 575 nm
# Summary of the method: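 TMR-CLS was extruded (400-nm filter) into 15% POPS/85% POPC liposomes at 1:1000 peptide:lipid and diluted to about 5 nM in 50 mM Tris–HCl, 150 mM NaCl, 0.3 mM CaCl₂, pH 7.4. Additions carried 5 nM liposome. First 3 µM Ca/CaM, then moesin-FERM (400 nM, then 100 nM steps). TMR emission was recorded continuously at 575 nm (excitation 542 nm).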
molecule,measurement,setting,value
"moesin-FERM: FERM domain of human moesin (residues 1–346), recombinant (protein) MPKTISVRVTTMDAELEFAIQPNTTGKQLFDQVVKTIGLREVWFFGLQYQDTKGFSTWLKLNKKVTAQDVRKESPLLFKFRAKFYPEDVSEELIQDITQRLFFLQVKEGILNDDIYCPPETAVLLASYAVQSKYGDFNKEVHKSGYLAGDKLLPQRVLEQHKLNKDQWEERIQVWHEEHRGMLREDAVLEYLKIAQDLEMYGVNYFSIKNKKGSELWLGVDALGLNIYEQNDRLTPKIGFPWSEIRNISFNDKKFVIKPIDKKAPDFVFYAPRLRINKRILALCMGNHELYMRRRKPDTIEVQQMKAQAREEKHQKQMERAMLENEKKKREMAEKEKEKIEREKEE",change in IAEDANS fluorescence emission of IAEDANS-CaM,[1],little change in the IAEDANS fluorescence emission
same,change in TMR fluorescence of TMR-CLS/POPS liposome on addition,[2],decrease of TMR fluorescence emission
